Only some compounds are listed: those with a hit (about 11% of all), similar ones and a draw of the others.
S1P3 ag: activates the human S1P3 receptor | 60,000 tested, 0.1% active | Q99500 | S1P3 NFAT-BLA reporter cells, agonism, FRET ratio; relative to 1 µM S1P, basal subtracted | activation, % at 4.5 µM | AID 373;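 active = activation above the screen-wide mean plus 3 SD, cut at about 4.5% in these data, passing the limit was not always enough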
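Measure – % activation relative to 1 µM S1P (100%), per plate · System – stable CHO line with human S1P3, Gα16, NFAT-BLA reporter · Timing – cells plated overnight, compound 4 h 37 °C, substrate 2 h RT · Technique – fluorescent BLA substrate, ex 405 nm, em 460/535 nm ratio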
S1P1 ag-PAM: activates or potentiates agonism at human S1P1 receptor. P21453. S1P1 CRE-bla cells, forskolin, beta-lactamase FRET, potentiator mode; S1P1 agonist co-added at EC20, 2 nM; 100% = saturating reference agonist, 0% = basal. activation, % at 9.5 µM. 56,000 tested, 0.57% active;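 active = activation above a cutoff set at the mean activation of all tested compounds plus 3 SD, cut at about 54% in these data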;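 note: forskolin at 4 µM as EC80 and the EC20 agonist is SEW2871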
Target sequence (P21453 whole entry, looked up): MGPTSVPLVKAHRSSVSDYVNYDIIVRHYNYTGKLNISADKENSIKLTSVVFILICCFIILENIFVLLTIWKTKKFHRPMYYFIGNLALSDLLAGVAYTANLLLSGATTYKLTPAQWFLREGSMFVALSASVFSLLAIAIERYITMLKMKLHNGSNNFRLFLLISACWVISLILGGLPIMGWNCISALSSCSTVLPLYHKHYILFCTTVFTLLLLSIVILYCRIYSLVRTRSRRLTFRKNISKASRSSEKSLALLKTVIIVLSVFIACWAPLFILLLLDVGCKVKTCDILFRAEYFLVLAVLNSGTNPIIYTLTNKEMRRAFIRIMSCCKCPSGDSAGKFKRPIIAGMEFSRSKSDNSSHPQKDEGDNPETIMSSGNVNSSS
M1 antagonist: blocks the rat M1 muscarinic receptor response to acetylcholine. CHO-M1 cells, Fluo-4 calcium, ACh EC80 antagonist mode; active compounds read low. B-score at 10 µM. 64,000 tested, 3.4% active;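 active = calcium fluorescence response, raw or row-and-column corrected B-score, differing from the plate sample mean either way at a set confidence level, mostly lower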
M1 ag: activates the M1 muscarinic receptor | 64,000 tested, 3% active | B-score at 10 µM | AID 626 | CHO-M1 cells, Fluo-4 calcium fluorescence, agonist mode; active compounds read high;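 active = fluorescence rise, raw or as B-score row- and column-corrected plate score, outside the 99.7% band of its plate's samples, either direction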
D1 mod: allosteric modulators of human D1 dopamine receptor; P21728; HEK293 D1, CRE-luciferase, dopamine EC30 potentiation; actives deviate in either direction; B-score at 10 µM; 58,000 tested, 5.9% active;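 active = luminescence count or its row- and column-corrected plate score outside the 99.7% band of the plate's sample wells, on either side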
TNAP act DEA: human TNAP activation, intermediate phosphate acceptor. P05186. purified TNAP, CDP-star luminescence, 100 mM DEA, 30 min; active compounds read high; scale: 0 levamisole-inhibited, 1 vehicle-only enzyme. activation factor at 20 µM. 64,000 tested, under 10 active. AID 813;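 active = activation factor of at least 2 at 20 µM, relative to controls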
D1 PAM confirm: confirmation of human D1 dopamine receptor allosteric modulators; luminescence at 10 µM; shares compounds with D1 mod; AID 642; HEK293 D1 CRE-luciferase, dopamine EC30 potentiation; active compounds read high; 2,200 tested, 88% active;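 active = luminescence in either of two replicates above the same-plate mean plus 3 SD of the low-dose dopamine control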
D1 ag no DA: secondary test of D1 modulators: activity without dopamine; AID 646; shares compounds with D1 mod; luminescence at 10 µM; HEK293 D1 CRE-luciferase, luminescence, no dopamine; active compounds read high; 1,900 tested, 0.8% active; in the data active = luminescence above about 3900
Isoprot counter: isoproterenol response counter-screen activity for D1 modulators | 2,200 tested, 63% active | shares compounds with D1 mod | AID 647 | luminescence at 10 µM | HEK293 D1 CRE-luciferase, isoproterenol EC30 counter-screen; active compounds read high;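 active = luminescence in either replicate above plate mean of wells with a partly effective reference agonist dose plus 3 SD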;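 note: isoproterenol raises cAMP through native beta-adrenoceptor Gs so signal bypasses D1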
Each line names hits and unclear results; the compound was inactive in the other large screens (follow-up assays come after a bar, where shown).

O=c1c2nnn(Cc3ccccc3)c2ncn1C/C=C/c1ccccc1	none
CC(=O)c1cc(C#N)c(SCCC(C)C)nc1C	none
c1cncc(-c2nnc3sc(C4CCCCC4)nn23)c1	none (no result: D1 mod)
O=C(c1ccc2c(c1)OCO2)N1CCc2ccccc2C1	D1 mod 21.8 | D1 PAM confirm 18384 | D1 ag no DA inactive | Isoprot counter 4216
CCOc1cccc(OCCCNCCCOC)c1	none
O=c1cc(O)nc(SCc2ccccc2)[nH]1	none (no result: S1P1 ag-PAM)
COc1ccc(OC)c(CCNC(=O)CS(=O)(=O)Cc2nc(-c3ccccc3C)oc2C)c1	none
Cc1cc(C)nc(NC(=O)CN2C(=O)c3ccccc3C2=O)n1	none
COc1cc(CC(=O)Nc2ccc(S(=O)(=O)N(C)C)cc2)cc(OC)c1OC	none
CCn1c(SCc2nc(-c3ccc(OC)c(OC)c3)no2)nnc1-c1cccs1	D1 mod 5.3 (no result: S1P1 ag-PAM) | D1 PAM confirm 11432 | D1 ag no DA inactive | Isoprot counter 3160
CCOC(=O)c1[nH]c2cc(OC)c(OC)cc2c1NC(=O)CN(C)C1CCCCC1	D1 mod 4.32 | D1 PAM confirm 10140 | D1 ag no DA inactive | Isoprot counter 3920
CCOC(=O)c1sc(NC(NC(=O)c2ccco2)(C(=O)OC)C(F)(F)F)nc1C (stereo not given)	D1 mod 5.6 | D1 PAM confirm 8940 | D1 ag no DA inactive | Isoprot counter 3624
O=C(CCCn1c(=S)[nH]c2cc3c(cc2c1=O)OCO3)N1CCc2ccccc2C1	none (no result: S1P3 ag, S1P1 ag-PAM)
CCN(CC)S(=O)(=O)c1ccc(C(=O)NCc2n[nH]c(=S)n2Cc2ccccc2)cc1	none (no result: M1 antagonist, M1 ag, D1 mod)
COCCNc1nc(=S)[nH]c2cc(OC)c(OC)cc12	none
CCOC(=O)C(C)Oc1cccc2c(=O)n(CC(=O)NCc3ccco3)ccc12 (stereo not given)	D1 mod 3.3 | D1 PAM confirm 6652 | D1 ag no DA inactive | Isoprot counter inactive
O=C(CCc1ccc(CCC(=O)c2cccs2)s1)c1cccs1	D1 mod 3.4 | D1 PAM confirm 11800 | D1 ag no DA inactive | Isoprot counter inactive
CCc1ccc2nc(SCC(=O)N(CC)CC)c(C#N)cc2c1	D1 mod 3.13 | D1 PAM confirm 8128 | D1 ag no DA inactive | Isoprot counter 3652
COc1ccc(OC)c(NC(=O)CSc2nnc(N)s2)c1	none (no result: D1 mod)
CSc1nc(C)cc(OCNC(=O)c2cccs2)n1	none
COc1ccc(N2CCN(C(=O)Cn3c(=O)[nH]c4ccsc4c3=O)CC2)cc1	none (no result: S1P3 ag, S1P1 ag-PAM)
CCOc1ccc(C(=O)Nc2nnc(C)s2)cc1OCC	D1 mod 5.93 | D1 PAM confirm 13964 | Isoprot counter 3272
CC(C)N(C(=O)CSc1nnc(CN2CCCCCC2=O)n1-c1ccccn1)C(C)C	none
COc1ccc(-c2nn3cnnc3s2)cc1OC	D1 mod 12.8 | D1 PAM confirm 16540 | D1 ag no DA inactive | Isoprot counter 5880
O=c1nc2scc(-c3ccccc3)n2c2ccccc12	D1 mod 3.39 (no result: S1P3 ag, S1P1 ag-PAM) | D1 PAM confirm 17356 | D1 ag no DA inactive | Isoprot counter inactive
CCOC(=O)N1CCN(c2c(NCCN3CCN(Cc4ccccc4)CC3)c(=O)c2=O)CC1	none
CCC(C(=O)Nc1cc(C)nn1-c1nc(C)cc(C)n1)c1ccccc1 (stereo not given)	D1 mod 9.9 | D1 PAM confirm 12296 | Isoprot counter 4664
CC1(C)Cc2cccc(OCC(=O)N3CCN(S(=O)(=O)c4ccccc4)CC3)c2O1	none (no result: M1 antagonist, M1 ag)
COc1nc(Nc2cccc(C(F)(F)F)c2)nc(OC)n1	none (no result: S1P3 ag, S1P1 ag-PAM)
CCOc1cc(-c2nc(-c3cc(OC)c(OC)c(OC)c3)no2)cc(OCC)c1OCC	none (no result: S1P1 ag-PAM)
CCCCc1nc2n[nH]c(N)c2c2c1CCCC2	D1 mod 20.8 | D1 PAM confirm 20280 | D1 ag no DA inactive | Isoprot counter 6316
COc1ccc(-c2cc(C(F)F)n3ncc(C(=O)N4CCSCC4)c3n2)cc1	D1 mod 5.2 (no result: S1P1 ag-PAM) | D1 PAM confirm 8908 | D1 ag no DA inactive | Isoprot counter 4756
Cc1sc2ncnc(OCC(=O)N3CCN(S(=O)(=O)c4ccc(Cl)cc4)CC3)c2c1C	none
COc1cc(-c2nnc(-c3ccc(S(=O)(=O)c4ccccc4)cc3)o2)cc(OC)c1OC	none
Cc1cccn2c(=O)c3cc(C(=O)N4CCc5ccccc54)n(C)c3nc12	none
Cc1cccc(-n2c(=O)[nH]c3c(C(N)=O)nc(CC(C)C)nc32)c1	D1 mod 10.9 | D1 PAM confirm 15452 | D1 ag no DA inactive | Isoprot counter 3380
Nc1nc(Nc2ccccc2Br)nc(C(F)(F)F)n1	D1 mod 7.29 | D1 PAM confirm 15052 | D1 ag no DA inactive | Isoprot counter 3612
Cc1cc(NC(=O)C2CCC2)n(-c2ccccn2)n1	D1 mod 7.6 (no result: S1P3 ag, S1P1 ag-PAM) | D1 PAM confirm 20484 | D1 ag no DA inactive | Isoprot counter 4680
Cc1cc(Nc2ccc(C)c(F)c2)n2ncnc2n1	D1 mod 3.29 | D1 PAM confirm inactive | D1 ag no DA inactive | Isoprot counter inactive
CSc1nnc(C)c(=O)[nH]1	none (no result: D1 mod)
COc1ccc(C(=O)N2CCCC(c3nc(-c4cccs4)no3)C2)cc1 (stereo not given)	none
O=S(=O)(Nc1nc2ccccc2nc1NCc1ccco1)c1cccs1	D1 mod 8.4 | D1 PAM confirm 15532 | D1 ag no DA inactive | Isoprot counter 3728
CCn1c(SCC(=O)Nc2cc(NC(C)=O)ccc2OC)nnc1-c1ccccn1	none (no result: S1P1 ag-PAM)
CCOC(=O)c1c(NC(=O)CN2CCOCC2)sc2c1CCCC2=O	D1 mod 5.4 | D1 PAM confirm 8480 | D1 ag no DA inactive | Isoprot counter 2892
COC(=O)C1=C(C)NC(=O)NC1C1CC=CCC1 (stereo not given)	D1 mod 3.34 (no result: M1 antagonist, M1 ag) | D1 PAM confirm inactive | D1 ag no DA inactive | Isoprot counter inactive
O=c1c2ccccc2nc(-c2ccco2)n1Cc1ccccc1	D1 mod 7.8 (no result: S1P3 ag, S1P1 ag-PAM) | D1 PAM confirm 19492 | D1 ag no DA inactive | Isoprot counter 4148
CC(C)Cn1c(=O)c(C2=NS(=O)(=O)c3ccccc3N2)c(O)c2ccccc21	none
C=CCN(CC(=O)NCc1ccccc1)C(=O)c1csnn1	D1 mod 2.96 | D1 PAM confirm inactive | D1 ag no DA inactive | Isoprot counter inactive
Cc1noc2nc(-c3cccs3)cc(-c3nnc4n3CCCCC4)c12	none
C=CCn1c(SCC(=O)Nc2nnc(CC)s2)nnc1-c1ccco1	none
CCOc1ccc(-c2nc(S(=O)(=O)c3ccccc3)c(NCc3cccnc3)o2)cc1	D1 mod 5.7 | D1 PAM confirm 8380 | D1 ag no DA inactive | Isoprot counter 3248

Screening results: PubChem BioAssay, several laboratories
